Test results published in ChEMBL document CHEMBL1287788, “2-aminohydroxamic acid derivatives as inhibitors of Bacillus cereus phosphatidylcholine preferred phospholipase C PC-PLC(Bc)” (Bioorg Med Chem, 2010).

How the values were obtained:
Phospholipase C [1] = molecular target: T1, Phospholipase C (Bacillus cereus, UniProt P09598); experiment: Non-competitive inhibition of Bacillus cereus phosphatidylcholine preferred phospholipase C by Dixon plot analysis
T1 sequence (P09598 whole entry): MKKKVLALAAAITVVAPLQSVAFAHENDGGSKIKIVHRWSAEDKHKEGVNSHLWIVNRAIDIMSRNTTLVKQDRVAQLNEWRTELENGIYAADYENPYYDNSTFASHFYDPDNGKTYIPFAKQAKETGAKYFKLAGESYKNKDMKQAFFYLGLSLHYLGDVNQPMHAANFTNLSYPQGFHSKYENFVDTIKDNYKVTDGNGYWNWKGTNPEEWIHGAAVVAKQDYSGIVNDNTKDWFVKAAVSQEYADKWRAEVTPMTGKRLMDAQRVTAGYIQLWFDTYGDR

[2] = Cytotoxicity against human A549 cells after 24 hrs by MTT assay; assay type: cell-based; settings: read-out: LD50
Phospholipase C [3] = molecular target: T1, Phospholipase C; experiment: Inhibition of Bacillus cereus phosphatidylcholine preferred phospholipase C after 100 seconds
Summary of the method: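 Bacillus cereus PC-PLC activity measured by a coupled read-out: phosphorylcholine released by the enzyme is hydrolysed by alkaline phosphatase, and the freed phosphate ions are quantified. Substrate was 1,2-di-n-hexanoyl-sn-glycero-3-phosphocholine at 2 mM final, below its CMC of 11.1 mM. Compound CMC values were determined so the assay ran under non-micellar conditions.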

[4] = Critical micelle concentration of the compound; assay type: physicochemical
Phospholipase C [5] = molecular target: T1, Phospholipase C; experiment: Uncompetitive inhibition of Bacillus cereus phosphatidylcholine preferred phospholipase C by Dixon plot analysis
Phospholipase C [6] = molecular target: T1, Phospholipase C; experiment: Mixed-type inhibition of Bacillus cereus phosphatidylcholine preferred phospholipase C by Dixon plot analysis
[7] = molecular target: T2, Phospholipase C (Bacillus cereus) (UniProt P09598); experiment: Irreversible inhibition of Bacillus cereus phosphatidylcholine preferred phospholipase C assessed as residual activity after 10 mins
T2 sequence (whole entry): T1 sequence (P09598 whole entry)

SMILES | Ki (Phospholipase C [1]) | CC50 at 24 h [2] | IC50 (Phospholipase C [3]) | CMC [4] | Ki (Phospholipase C [5]) | Ki (Phospholipase C [6]) | Activity [7]
CCCCCCCCCCC(NC(=O)OC(C)(C)C)C(=O)N(CCCN(C)C)OCc1ccccc1 (centres undefined) | 2.5 µM | 6 µM | 8 µM | 10 µM | – | – | –
CCCCCCCCCCCCCCCCCCC(NC(=O)OC(C)(C)C)C(=O)N(CC[N+](C)(C)C)OCc1ccccc1.[I-] (centres undefined) | – | 25.1 µM | – | 75 µM | – | – | –
CCCCCCCCCCCCCCC(N)C(=O)N(CC[N+](C)(C)C)OCc1ccccc1.Cl.[Cl-] (centres undefined) | – | 75.3 µM | 4 µM | 90 µM | – | – | –
CCCCCCCCCCC(N)C(=O)N(O)CC[N+](C)(C)C.Cl.[Cl-] (centres undefined) | – | > 100 µM | 40 µM | > 500 µM | 12 µM | – | –
CCCCCCC(N)C(=O)N(CC[N+](C)(C)C)OCc1ccccc1.Cl.[Cl-] (centres undefined) | – | > 100 µM | > 500 µM | > 500 µM | – | – | –
CCCCCCCCCCCCCCC(N)C(=O)N(O)CC[N+](C)(C)C.Cl.[Cl-] (centres undefined) | – | 100 µM | 2 µM | 120 µM | – | – | –
CCCCCCC(N)C(=O)N(O)CCCN(C)C.Cl.Cl (centres undefined) | – | > 100 µM | > 500 µM | > 500 µM | – | – | –
CCCCCCCCCCC(N)C(=O)N(CCC[N+](C)(C)C)OCc1ccccc1.Cl.[Cl-] (centres undefined) | – | 43.4 µM | 50 µM | 141 µM | – | – | –
CCCCCCC(NC(=O)OC(C)(C)C)C(=O)N(CCC[N+](C)(C)C)OCc1ccccc1.[I-] (centres undefined) | – | > 100 µM | 78 µM | 221 µM | – | – | –
CCCCCCC(N)C(=O)N(CCC[N+](C)(C)C)OCc1ccccc1.Cl.[Cl-] (centres undefined) | – | > 100 µM | 100 µM | 210 µM | – | – | –
CCCCCCCCCCC(N)C(=O)N(O)CCCN(C)C.Cl.Cl (centres undefined) | – | 40 µM | 100 µM | 79 µM | – | – | –
CCCCCCC(NC(=O)OC(C)(C)C)C(=O)N(CC[N+](C)(C)C)OCc1ccccc1.[I-] (centres undefined) | – | > 100 µM | 56 µM | > 500 µM | – | – | –
CCCCCCCCCCC(NC(=O)OC(C)(C)C)C(=O)N(CCC[N+](C)(C)C)OCc1ccccc1.[I-] (centres undefined) | – | 17 µM | – | 40 µM | – | 2.5 µM | –
CCCCCCCCCCCCCCCCCCC(N)C(=O)N(CC[N+](C)(C)C)OCc1ccccc1.Cl.[Cl-] (centres undefined) | – | 29 µM | 4 µM | 10 µM | – | – | –
CCCCCCC(N)C(=O)N(O)CCC[N+](C)(C)C.Cl.[Cl-] (centres undefined) | – | > 100 µM | > 500 µM | > 500 µM | – | – | –
CCCCCCCCCCC(N)C(=O)N(CC[N+](C)(C)C)OCc1ccccc1.Cl.[Cl-] (centres undefined) | – | 76.1 µM | 10 µM | > 500 µM | – | – | –
CCCCCCC(NC(=O)OC(C)(C)C)C(=O)N(CCCN(C)C)OCc1ccccc1 (centres undefined) | – | 21 µM | 77 µM | 75 µM | – | – | –
CCCCCCCCCCC(N)C(=O)N(CCCN(C)C)OCc1ccccc1.Cl.Cl (centres undefined) | – | 7 µM | 32 µM | 8 µM | – | – | –
CCCCCCCCCCCCCCCCCCC(N)C(=O)N(O)CC[N+](C)(C)C.Cl.[Cl-] (centres undefined) | – | 52.7 µM | 4 µM | 50 µM | – | – | –
CCCCCCCCCCC(NC(=O)OC(C)(C)C)C(=O)N(CC[N+](C)(C)C)OCc1ccccc1.[I-] (centres undefined) | – | 28.2 µM | 5 µM | > 500 µM | – | – | –
CCCCCCC(N)C(=O)N(O)CC[N+](C)(C)C.Cl.[Cl-] (centres undefined) | – | > 100 µM | 500 µM | > 500 µM | – | – | –
CCCCCCCCCCCCCCC(NC(=O)OC(C)(C)C)C(=O)N(CC[N+](C)(C)C)OCc1ccccc1.[I-] (centres undefined) | – | 27.6 µM | – | > 500 µM | – | – | 100%
CCCCCCCCCCC(N)C(=O)N(O)CCC[N+](C)(C)C.Cl.[Cl-] (centres undefined) | – | > 100 µM | 58 µM | 97 µM | – | 26 µM | –
CCCCCCC(N)C(=O)N(CCCN(C)C)OCc1ccccc1.Cl.Cl (centres undefined) | – | > 100 µM | > 500 µM | 158 µM | – | – | –
